Results from ChEMBL document CHEMBL4346663, “N-Cinnamoylanthranilates as human TRPA1 modulators: Structure-activity relationships and channel binding sites” (Eur J Med Chem, 2019).
Calls of active or inactive are those of the source. The calls are words filed in the database; no cut-off is given here.

Key:
[1] = target: T1, Transient receptor potential cation channel subfamily A member 1 (Homo sapiens, UniProt O75762); assay: Agonist activity at human TRPA1 expressed in HEK293 cells assessed as increase in calcium influx by Fluo-4-AM dye based fluorescence assay; assay type: cell-based; conditions: for EC50: read-out: EC50
Procedure, shortened: (§1)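 Stably transfected hTRPA1- or hTRPM8-HEK293 cells on poly-D-lysine plates for 48 h, loaded with Fluo-4AM (2 µM, 45 min, dark, room temperature), in isotonic HEPES buffer pH 7.4. FlexStation 240 s run: 20 s baseline, compound added, calcimycin added at 180 s. ΔRFU expressed as % calcimycin, DMSO-subtracted. Screening N = 3. Dose-response curves fitted for logEC50 (N = 3 in duplicate or triplicate).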

[2] = system: Transient receptor potential cation channel subfamily A member 1 (Homo sapiens), O75762 [F909A]; assay: Agonist activity at human TRPA1 Phe909Ala mutant expressed in HEK293 cells assessed as Ca2+ influx at 30 uM by fluorescence assay; assay type: cell-based
Procedure, shortened: (§2)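 HEK293 cells stably expressing hTRPA1 point mutants (C621A, F909A or F944A), single-cell cloned under G418 selection. Cells plated on poly-D-lysine for 48 h, loaded with Fluo-4AM 2 µM for 45 min at room temperature. FlexStation read (ex 485/em 538 nm): 20 s baseline, compound added, calcimycin added at 180 s. Response expressed as % calcimycin from ΔRFU, vehicle-subtracted, and compared with wild-type hTRPA1 cells.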

[3] = system: Transient receptor potential cation channel subfamily A member 1 (Homo sapiens), O75762 [F944A]; assay: Agonist activity at human TRPA1 Phe944Ala mutant expressed in HEK293 cells assessed as Ca2+ influx at 30 uM by fluorescence assay; assay type: cell-based; procedure, shortened: as §2
[4] = target: T1, Transient receptor potential cation channel subfamily A member 1; assay: Agonist activity at human TRPA1 expressed in HEK293 cells assessed as increase in calcium influx at 3 uM by Fluo-4-AM dye based fluorescence assay relative to calcimycin; assay type: cell-based; procedure, shortened: as §1
[5] = target: T2, Transient receptor potential cation channel subfamily M member 8 (Homo sapiens, UniProt Q7Z2W7); assay: Antagonist activity at human TRPM8 expressed in HEK293 cells assessed as increase in calcium influx at 3 uM incubated for 10 mins prior to WS5 challenge by Fluo-4-AM dye based fluorescence assay relative to WS5; assay type: cell-based; set-up: scale not given: the % may be the effect or the level left
Procedure, shortened: (§3)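 hTRPM8-HEK293 cells loaded with Fluo-4AM (2 µM, 45 min). Test compound pre-incubated 10 min before WS5 standard agonist. FlexStation fluorescence at 485/538 nm. ΔRFU given as % of WS5 response after DMSO vehicle subtraction. N = 3. IC50 from dose-response curves.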
Target sequence in this assay (Q7Z2W7 whole entry, looked up): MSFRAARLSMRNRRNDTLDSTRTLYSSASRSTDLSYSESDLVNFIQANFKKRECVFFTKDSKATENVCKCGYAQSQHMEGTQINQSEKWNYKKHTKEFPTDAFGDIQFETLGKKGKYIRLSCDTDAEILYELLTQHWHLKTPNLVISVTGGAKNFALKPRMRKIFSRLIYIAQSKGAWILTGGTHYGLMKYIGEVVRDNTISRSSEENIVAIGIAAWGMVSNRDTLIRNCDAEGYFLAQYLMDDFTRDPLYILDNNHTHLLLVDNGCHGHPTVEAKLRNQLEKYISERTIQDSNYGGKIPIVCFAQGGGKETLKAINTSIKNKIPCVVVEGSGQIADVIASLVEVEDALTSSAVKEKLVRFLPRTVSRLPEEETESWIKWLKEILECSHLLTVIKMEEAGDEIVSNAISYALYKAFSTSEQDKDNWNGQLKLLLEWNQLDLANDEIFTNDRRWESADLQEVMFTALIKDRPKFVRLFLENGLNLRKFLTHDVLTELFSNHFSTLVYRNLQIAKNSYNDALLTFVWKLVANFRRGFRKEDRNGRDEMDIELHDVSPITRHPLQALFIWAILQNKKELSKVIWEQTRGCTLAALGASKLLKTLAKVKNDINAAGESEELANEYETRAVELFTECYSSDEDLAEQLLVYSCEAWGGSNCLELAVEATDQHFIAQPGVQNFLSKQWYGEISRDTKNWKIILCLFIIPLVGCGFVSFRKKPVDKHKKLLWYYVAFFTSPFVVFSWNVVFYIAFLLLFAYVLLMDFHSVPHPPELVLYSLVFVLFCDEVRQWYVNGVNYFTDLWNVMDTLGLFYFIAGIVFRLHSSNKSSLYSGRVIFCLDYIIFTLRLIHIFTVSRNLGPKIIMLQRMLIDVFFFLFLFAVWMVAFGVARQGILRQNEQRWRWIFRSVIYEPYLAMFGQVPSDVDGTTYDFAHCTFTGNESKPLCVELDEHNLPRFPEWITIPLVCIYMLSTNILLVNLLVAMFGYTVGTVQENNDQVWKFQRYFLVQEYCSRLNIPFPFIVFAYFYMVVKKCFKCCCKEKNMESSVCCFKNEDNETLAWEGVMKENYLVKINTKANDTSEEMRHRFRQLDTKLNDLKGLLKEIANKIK

[6] = Dissociation constant, pKa of the compound at pH 7.4; assay type: physicochemical
[7] = target: T1, Transient receptor potential cation channel subfamily A member 1; assay: Agonist activity at human TRPA1 expressed in HEK293 cells assessed as increase in calcium influx at 30 uM by Fluo-4-AM dye based fluorescence assay relative to calcimycin; assay type: cell-based; procedure, shortened: as §1
[8] = target: T1, Transient receptor potential cation channel subfamily A member 1; assay: Antagonist activity at human TRPA1 expressed in HEK293 cells assessed as increase in calcium influx at 100 uM incubated for 10 mins prior to CA addition by Fluo-4-AM dye based fluorescence assay relative to CA; assay type: cell-based; set-up: scale not given: the % may be the effect or the level left
Procedure, shortened: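 hTRPA1-HEK293 cells loaded with Fluo-4AM (2 µM). Compound pre-incubated 10 min, then cinnamaldehyde standard agonist added. FlexStation read, ex 485/em 538 nm. ΔRFU normalized to the CA response set at 100 % after DMSO vehicle subtraction. N = 3. logIC50 taken from dose-response fits.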

[9] = target: T2, Transient receptor potential cation channel subfamily M member 8; assay: Agonist activity at human TRPM8 expressed in HEK293 cells assessed as increase in calcium influx at 30 uM by Fluo-4-AM dye based fluorescence assay relative to calcimycin; assay type: cell-based; procedure, shortened: as §1
Target sequence in this assay (Q7Z2W7 whole entry, looked up): as above

[10] = target: T2, Transient receptor potential cation channel subfamily M member 8; assay: Antagonist activity at human TRPM8 expressed in HEK293 cells assessed as increase in calcium influx at 100 uM incubated for 10 mins prior to WS5 challenge by Fluo-4-AM dye based fluorescence assay relative to WS5; assay type: cell-based; set-up: scale not given: the % may be the effect or the level left; procedure, shortened: as §3
Target sequence in this assay (Q7Z2W7 whole entry, looked up): as above

[11] = target: T2, Transient receptor potential cation channel subfamily M member 8; assay: Agonist activity at human TRPM8 expressed in HEK293 cells assessed as increase in calcium influx at 100 uM by Fluo-4-AM dye based fluorescence assay relative to calcimycin; assay type: cell-based; procedure, shortened: as §1
Target sequence in this assay (Q7Z2W7 whole entry, looked up): as above

[12] = target: T1, Transient receptor potential cation channel subfamily A member 1; assay: Antagonist activity at human TRPA1 expressed in HEK293 cells assessed as inhibition of CA-induced increase in calcium influx incubated for 10 mins prior to CA addition by Fluo-4-AM dye based fluorescence assayy; assay type: cell-based
[13] = system: Transient receptor potential cation channel subfamily A member 1 (Homo sapiens), O75762 [F909A]; assay: Agonist activity at human TRPA1 Phe909Ala mutant expressed in HEK293 cells assessed as Ca2+ influx at 10 uM by fluorescence assay; assay type: cell-based; procedure, shortened: as §2
[14] = system: Transient receptor potential cation channel subfamily A member 1 (Homo sapiens), O75762 [F944A]; assay: Agonist activity at human TRPA1 Phe944Ala mutant expressed in HEK293 cells assessed as Ca2+ influx at 10 uM by fluorescence assay; assay type: cell-based; procedure, shortened: as §2
[15] = target: T1, Transient receptor potential cation channel subfamily A member 1; assay: Antagonist activity at human TRPA1 expressed in HEK293 cells assessed as increase in calcium influx at 3 uM incubated for 10 mins prior to CA challenge by Fluo-4-AM dye based fluorescence assay […]; assay type: cell-based; set-up: scale not given: the % may be the effect or the level left
[16] = target: T2, Transient receptor potential cation channel subfamily M member 8; assay: Agonist activity at human TRPM8 expressed in HEK293 cells assessed as increase in calcium influx at 3 uM by Fluo-4-AM dye based fluorescence assay relative to calcimycin; assay type: cell-based; procedure, shortened: as §1
Target sequence in this assay (Q7Z2W7 whole entry, looked up): as above

[17] = system: Transient receptor potential cation channel subfamily A member 1 (Homo sapiens), O75762 [F909A]; assay: Agonist activity at human TRPA1 Phe909Ala mutant expressed in HEK293 cells assessed as Ca2+ influx at 100 uM by fluorescence assay; assay type: cell-based
Procedure, shortened: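 HEK293 cells stably expressing hTRPA1 point mutants, made by FuGENE 6 transfection, G418 (0.5 mg ml-1) selection and single-cell cloning, grown in DMEM with 25 mM HEPES, 10% FBS and geneticin. Ca2+ influx was read by Fluo dye fluorescence at room temperature, with calcimycin added at the end. Response was ΔRFU as % of calcimycin, with the DMSO vehicle subtracted.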

[18] = target: T2, Transient receptor potential cation channel subfamily M member 8; assay: Antagonist activity at human TRPM8 expressed in HEK293 cells assessed as inhibition in WS5-induced increase in calcium influx incubated for 10 mins prior to WS5 challenge by Fluo-4-AM dye based fluorescence assay; assay type: cell-based; procedure, shortened: as §3
Target sequence in this assay (Q7Z2W7 whole entry): as the sequence (Q7Z2W7 whole entry, looked up) above

Chain of Transient receptor potential cation channel subfamily A member 1 (Homo sapiens), O75762 [F944A] (O75762 whole entry F944A): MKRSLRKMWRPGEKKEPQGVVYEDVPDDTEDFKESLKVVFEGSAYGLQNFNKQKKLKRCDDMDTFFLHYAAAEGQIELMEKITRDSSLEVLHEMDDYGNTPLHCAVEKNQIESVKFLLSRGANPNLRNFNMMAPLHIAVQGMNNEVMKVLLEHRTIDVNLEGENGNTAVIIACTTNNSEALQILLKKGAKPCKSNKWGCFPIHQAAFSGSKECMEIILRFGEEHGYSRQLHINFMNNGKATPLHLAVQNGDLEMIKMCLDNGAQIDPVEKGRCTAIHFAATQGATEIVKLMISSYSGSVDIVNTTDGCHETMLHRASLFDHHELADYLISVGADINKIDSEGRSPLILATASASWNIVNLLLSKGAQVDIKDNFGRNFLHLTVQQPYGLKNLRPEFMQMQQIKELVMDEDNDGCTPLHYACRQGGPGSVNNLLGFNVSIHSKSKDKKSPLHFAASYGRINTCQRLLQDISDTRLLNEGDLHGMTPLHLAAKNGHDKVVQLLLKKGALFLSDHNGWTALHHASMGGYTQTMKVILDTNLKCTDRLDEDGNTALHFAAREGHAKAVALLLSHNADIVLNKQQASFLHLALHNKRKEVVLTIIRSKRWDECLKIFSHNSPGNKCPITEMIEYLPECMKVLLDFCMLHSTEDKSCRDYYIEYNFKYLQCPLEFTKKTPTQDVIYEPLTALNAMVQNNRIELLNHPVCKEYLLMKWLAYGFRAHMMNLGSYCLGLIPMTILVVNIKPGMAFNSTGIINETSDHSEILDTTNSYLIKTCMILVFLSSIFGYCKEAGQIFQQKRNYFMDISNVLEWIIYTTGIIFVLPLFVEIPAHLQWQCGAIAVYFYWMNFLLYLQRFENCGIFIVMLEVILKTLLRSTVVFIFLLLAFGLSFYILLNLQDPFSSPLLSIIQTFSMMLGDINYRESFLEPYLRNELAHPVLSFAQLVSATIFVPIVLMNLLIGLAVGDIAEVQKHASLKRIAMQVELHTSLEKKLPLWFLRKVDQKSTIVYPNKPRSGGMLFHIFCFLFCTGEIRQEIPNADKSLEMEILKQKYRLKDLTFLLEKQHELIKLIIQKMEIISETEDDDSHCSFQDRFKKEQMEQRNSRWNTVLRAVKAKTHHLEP
T1 sequence (O75762 whole entry): as the sequence (O75762 whole entry F944A) above, with A944F counted along it
Chain of Transient receptor potential cation channel subfamily A member 1 (Homo sapiens), O75762 [F909A] (O75762 whole entry F909A): as the sequence (O75762 whole entry F944A) above, with F909A, A944F counted along it

Row | Structure (SMILES) | Activity [4] [%] | Activity [5] [%] | pKa [6] | Activity [7] [%] | Activity [8] [%] | Activity [9] | Activity [10] [%] | Activity [11] | also measured
1 | Cc1ccc(C(C)C)cc1O [CARVACROL] | – | – | – | – | – | – | – | – | EC50 [1]: 17 µM; Activity [2]: inactive; Activity [3]: inactive
2 | COC(=O)c1ccccc1NC(=O)/C=C/c1ccc(N(C)C)cc1 | 27 | 86 | 4.8 | – | – | – | – | – | –
3 | COC(=O)c1ccccc1NC(=O)/C=C/c1ccc(C)cc1 | 28 | 88 | 13.9 | – | – | – | – | – | –
4 | COc1ccc(CCC(=O)Nc2ccccc2C(=O)O)cc1 | – | – | 3.5 | 6 | 74 | inactive | 57 | inactive | –
5 | COC(=O)c1ccccc1NC(=O)/C=C/c1ccc(F)cc1 | 34 | 85 | 13.9 | – | – | – | – | – | –
6 | COc1cccc(NC(=O)/C=C/c2ccc(Cl)cc2)c1 | – | – | – | – | – | – | – | – | pEC50 [1]: inactive
7 | COc1ccc(/C=C/C(=O)Nc2ccccc2C(=O)O)cc1 | – | – | 3.5 | 27 | 19 | inactive | 68 | inactive | EC50 [1]: 49 µM; IC50 [12]: 12 µM; Activity [2]: Active; Activity [3]: inactive
8 | COC(=O)c1ccccc1NC(=O)/C=C/c1ccc(Br)cc1 | 41 | 79 | 13.8 | – | – | – | – | – | –
9 | COC(=O)c1ccccc1NC(=O)/C=C/c1ccc(OC(C)=O)cc1 | 10 | 84 | 13.8 | – | – | – | – | – | –
10 | COC(=O)c1ccccc1NC(=O)/C=C/c1ccccc1Cl | 29 | 53 | 13.7 | – | – | – | – | – | –
11 | CCCCCc1ccc(/C=C/C(=O)Nc2ccccc2C(=O)O)cc1 | – | – | – | – | – | – | – | – | EC50 [1]: 28 µM; Activity [2]: Active; Activity [13]: Active; Activity [14]: inactive; Activity [3]: Active
12 | O=C(CCc1ccccc1)Nc1ccccc1C(=O)O | – | – | 3.5 | 10 | 81 | inactive | 48 | inactive | –
13 | COC(=O)c1ccccc1NC(=O)/C(=C/c1ccccc1)c1ccccc1 | 63 | 48 | 13.9 | – | – | – | – | – | Activity [15]: 51%; Activity [16]: 23%
14 | COC(=O)c1ccccc1NC(=O)/C=C/c1ccccc1 | 22 | 61 | 13.9 | – | – | – | – | – | Activity [15]: inactive; Activity [16]: inactive
15 | O=C(/C=C/c1ccc([N+](=O)[O-])cc1)Nc1ccccc1C(=O)O | – | – | 3.4 | 25 | 33 | inactive | 39 | inactive | EC50 [1]: 219 µM
16 | O=C(/C=C/c1ccccc1)Nc1ccccc1C(=O)O | – | – | 3.5 | 24 | 42 | inactive | 48 | inactive | –
17 | O=C(O)[C@@H]1CCCN1C(=O)/C=C/c1ccccc1 | – | – | 3.2 | 5 | 79 | inactive | 65 | inactive | –
18 | O=C(/C=C/c1ccc(O)c(O)c1)Nc1ccccc1C(=O)O | – | – | 3.5 | – | – | – | – | inactive | –

Row | Structure (SMILES) | Activity [4] [%] | Activity [5] [%] | pKa [6] | Activity [7] [%] | Activity [8] [%] | Activity [9] | Activity [10] [%] | Activity [11] | also measured
19 | Cc1ccc(C(C)C)c(O)c1 | – | – | – | – | – | – | – | – | Activity [17]: Active
20 | C/C(=C\c1ccccc1)C(=O)Nc1ccccc1C(=O)O | – | – | 3.5 | 33 | 29 | inactive | 28 | inactive | EC50 [1]: 133 µM; IC50 [18]: 27 µM; Activity [2]: Active; Activity [3]: inactive
21 | COC(=O)c1ccccc1NC(=O)/C=C/c1ccc(OC(C)=O)c(OC(C)=O)c1 | 12 | 102 | 13.6 | – | – | – | – | – | –
22 | COC(=O)c1ccccc1NC(=O)/C(C)=C/c1ccccc1 | 49 | 30 | 13.9 | – | – | – | – | – | Activity [15]: 73%
23 | COc1ccccc1/C=C/C(=O)Nc1ccccc1C(=O)O | – | – | 3.4 | 33 | 14 | inactive | 32 | inactive | EC50 [1]: 75 µM; IC50 [12]: 51 µM; IC50 [18]: 41 µM
24 | Cc1ccc(/C=C/C(=O)Nc2ccccc2C(=O)O)cc1 | – | – | 3.5 | 30 | 40 | inactive | 48 | inactive | EC50 [1]: 149 µM; Activity [2]: Active; Activity [3]: inactive
25 | COC(=O)c1ccccc1NC(=O)/C=C/c1ccc(C(F)(F)F)cc1 | 29 | 81 | 13.7 | – | – | – | – | – | –
26 | CN(C)c1ccc(/C=C/C(=O)Nc2ccccc2C(=O)O)cc1 | – | – | 3.5 | – | – | – | – | inactive | –
27 | O=C(O)C1CCCCN1C(=O)/C=C/c1ccccc1 (racemic) | – | – | 3.3 | 7 | 71 | inactive | 72 | inactive | –
28 | COc1ccc(/C=C/C(=O)Nc2ccccc2C(=O)O)cc1OC | – | – | 3.5 | 6 | 56 | inactive | 65 | inactive | IC50 [12]: 126 µM
29 | COC(=O)c1ccccc1NC(=O)/C=C/c1ccc(Cl)cc1 | 45 | 70 | 13.8 | – | – | – | – | – | –
30 | COC(=O)c1ccccc1NC(=O)/C=C/c1ccc([N+](=O)[O-])cc1 | – | – | 13.6 | – | – | – | – | – | –
31 | CCOc1cc(/C=C/C(=O)Nc2ccccc2C(=O)O)ccc1O | – | – | 3.5 | 5 | 34 | inactive | 73 | inactive | IC50 [12]: 106 µM
32 | O=C(Nc1ccccc1C(=O)O)/C(=C/c1ccccc1)c1ccccc1 | – | – | 3.4 | 66 | 22 | 14% | – | 34% | EC50 [1]: 11 µM; Activity [13]: Active
33 | C=CCN=C=S | – | – | – | – | – | – | – | – | Activity [13]: Active
34 | CC(=C\c1ccc(Cl)cc1)/C(C)=N/O [AP18 5] | – | – | – | – | – | – | – | – | IC50 [12]: 4 µM
35 | NC(=O)c1cccc(-c2cccc(OC(=O)NC3CCCCC3)c2)c1 [URB-597] | – | – | – | – | – | – | – | – | EC50 [1]: 0.1 µM; Activity [17]: Active
36 | C=CC=O [ACROLEIN] | – | – | – | – | – | – | – | – | EC50 [1]: 27 µM; Activity [2]: Active; Activity [3]: inactive
